In EPA's CvTdb concentration-time database:

Assays:
Rat [1] = experiment: concentration in brain after dosing; conditions: 10 min; dosed: alpha-Thujone; 50 mg/kg; oral; Female; Harlan Sprague Dawley
Rat [2] = experiment: concentration in brain after dosing; conditions: 5 min; dosed: alpha-Thujone; 25 mg/kg; oral; Male; Harlan Sprague Dawley
Rat [3] = experiment: concentration in brain after dosing; conditions: 3 h; dosed: alpha-Thujone; 50 mg/kg; oral; Female; Harlan Sprague Dawley
Rat [4] = experiment: concentration in brain after dosing; conditions: 5 min; dosed: alpha-Thujone; 25 mg/kg; oral; Male; Harlan Sprague Dawley; remark: listed apart in the source
Rat [5] = experiment: concentration in brain after dosing; conditions: 2.5 h; dosed: 76231-76-0; 3.0 mg/kg; iv; Female; F344
Rat [6] = experiment: concentration in brain after dosing; conditions: 6 h; dosed: alpha-Thujone; 50 mg/kg; oral; Female; Harlan Sprague Dawley
Rat [7] = experiment: concentration in plasma after dosing; conditions: 1.5 h; dosed: alpha-Thujone; 50 mg/kg; oral; Female; Harlan Sprague Dawley
Rat [8] = experiment: concentration in plasma after dosing; conditions: 1.5 h; dosed: alpha-Thujone; 50 mg/kg; oral; Female; Harlan Sprague Dawley; remark: listed apart in the source
Rat [9] = experiment: concentration in plasma after dosing; conditions: 0.5 h; dosed: alpha-Thujone; 50 mg/kg; oral; Female; Harlan Sprague Dawley
Rat [10] = experiment: concentration in plasma after dosing; conditions: 3 h; dosed: alpha-Thujone; 50 mg/kg; oral; Male; Harlan Sprague Dawley
Rat [11] = experiment: concentration in plasma after dosing; conditions: 3 h; dosed: alpha-Thujone; 50 mg/kg; oral; Female; Harlan Sprague Dawley
Rat [12] = experiment: concentration in plasma after dosing; conditions: dosed: Pyridine, 25 mg/kg, oral, Male, F344
Rat [13] = experiment: concentration in plasma after dosing; conditions: 2 min; dosed: Pyridine; 10 mg/kg; iv; Male; F344
rat [14] = experiment: amount in urine after dosing (umol); conditions: inhalation, duration: 4 hr, F344 (Harlan Winkelmann)
Rat [15] = experiment: concentration in plasma after dosing; conditions: dosed: Methyleugenol, 37 mg/kg, oral, Male, F344/N
Rat [16] = experiment: concentration in plasma after dosing; conditions: dosed: Methyleugenol, 37 mg/kg, iv, Female, F344
Rat [17] = experiment: concentration in plasma after dosing; conditions: dosed: Methyleugenol, 37 mg/kg, oral, Male, F344/N; remark: listed apart in the source
human = conditions: dosed: trichloroethylene, 100 ppm, inhalation, duration: 4 hr, person
Procedure, shortened: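 Sampling and analytical methods are those of each source and frequently went unreported. The concentration-versus-time and amount-versus-time points were compiled from published in vivo toxicokinetic studies and two structured collections. Most were digitised from plot screenshots with WebPlotDigitizer, with others copied from tables, in the reported units.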

Rat [18] = experiment: concentration in plasma after dosing; conditions: 0.5 h; dosed: Primidone; 130 mg/kg; oral; Male; Harlan Sprague Dawley
Rat [19] = experiment: concentration in plasma after dosing; conditions: 12 h; dosed: Primidone; 80 mg/kg; oral; Female; Harlan Sprague-Dawley
Rat [20] = experiment: concentration in plasma after dosing; conditions: 0.5 h; dosed: Primidone; 130 mg/kg; oral; Male; Harlan Sprague Dawley; remark: listed apart in the source
Rat [21] = experiment: concentration in plasma after dosing; conditions: 9 h; dosed: Primidone; 130 mg/kg; oral; Female; F344
Rat [22] = experiment: concentration in liver after dosing; conditions: 3 h; dosed: Perfluorohexane-1-sulphonic acid – potassium salt; 16 mg/kg; oral; Female; Harlan Sprague Dawley
Rat [23] = experiment: concentration in brain after dosing; conditions: 3 h; dosed: Perfluorohexane-1-sulphonic acid – potassium salt; 16 mg/kg; oral; Female; F344
Rat [24] = experiment: concentration in liver after dosing; conditions: dosed: Perfluorohexane-1-sulphonic acid – potassium salt, 16 mg/kg, oral
Rat [25] = experiment: concentration in liver after dosing; conditions: 12 h; dosed: Perfluorohexane-1-sulphonic acid – potassium salt; 16 mg/kg; oral; Female; Harlan Sprague Dawley
Rat [26] = experiment: concentration in plasma after dosing; conditions: 1 h; dosed: Perfluorohexane-1-sulphonic acid – potassium salt; 16 mg/kg; oral; Male; F344
Rat [27] = experiment: concentration in kidney after dosing; conditions: 24 h; dosed: Perfluorohexane-1-sulphonic acid – potassium salt; 16 mg/kg; oral; Female; F344

CC(C)[C@]12CC(=O)[C@H](C)[C@H]1C2 [alpha-Thujone]
Conditions | concentration in brain [ng/g] | concentration in plasma [ng/mL]
Rat [1] | 2340 | –
Rat [2] | 754 | –
Rat [3] | 416 | –
Rat [4] | 589 | –
Rat [5] | 15.2 | –
Rat [6] | 165 | –
Rat [7] | – | 560
Rat [8] | – | 323
Rat [9] | – | 433
Rat [10] | – | 357
Rat [11] | – | 303

c1ccncc1 [Pyridine]
Rat [12]
Conditions | concentration in plasma [ng/mL]
4 h | 15900
5 min | 7460

Conditions | concentration in plasma [ng/mL]
Rat [13] | 1310

CC(C)(O)CO [2-methyl-1,2-propanediol]
rat [14]
Conditions | amount in urine
5.902 h, dosed: ethyl tert-butyl ether, 4.5 ppm | 0.0942
5.941 h, dosed: methyl tert-butyl ether, 38.7 ppm | 1.91
5.99 h, dosed: ethyl tert-butyl ether, 40.6 ppm | 0.962
11.87 h, dosed: ethyl tert-butyl ether, 4.5 ppm | 0.122
11.94 h, dosed: methyl tert-butyl ether, 38.7 ppm | 1.17
11.96 h, dosed: ethyl tert-butyl ether, 40.6 ppm | 0.855
11.97 h, dosed: methyl tert-butyl ether, 4.5 ppm | 0.56
17.81 h, dosed: ethyl tert-butyl ether, 4.5 ppm | 0.0535
17.95 h, dosed: methyl tert-butyl ether, 38.7 ppm | 0.268
18.01 h, dosed: ethyl tert-butyl ether, 40.6 ppm | 0.254
18.01 h, dosed: methyl tert-butyl ether, 4.5 ppm | 0.155
23.76 h, dosed: ethyl tert-butyl ether, 4.5 ppm | 0.0171
23.93 h, dosed: methyl tert-butyl ether, 38.7 ppm | 0.126
23.95 h, dosed: methyl tert-butyl ether, 4.5 ppm | 0.0371
23.96 h, dosed: ethyl tert-butyl ether, 40.6 ppm | 0.0668
29.72 h, dosed: ethyl tert-butyl ether, 4.5 ppm | 0.015
29.91 h, dosed: methyl tert-butyl ether, 38.7 ppm | 0.0631
29.93 h, dosed: ethyl tert-butyl ether, 40.6 ppm | 0.0668
29.96 h, dosed: methyl tert-butyl ether, 4.5 ppm | 0.023

C=CCc1ccc(OC)c(OC)c1 [Methyleugenol]
Conditions | concentration in plasma [ng/mL]
Rat [15], 5 min | 670
Rat [15], 6 h | 11.6
Rat [16], 0.5 h | 1330
Rat [16], 0.75 h | 535
Rat [17], 1.5 h | 148
Rat [17], 8 h | 8.19

OCC(Cl)(Cl)Cl [trichloroethanol]
human
Conditions | amount in urine after dosing [mg]
1 h | 13
2 h | 11
4 h | 21.5
8 h | 36.3
12 h | 31.4
16 h | 26.7
24 h | 33.6
36 h | 39.7
48 h | 22.6
60 h | 17
72 h | 11.5
84 h | 6.52
96 h | 3.88
108 h | 6
120 h | 3.14
132 h | 2.17
144 h | 1.65
156 h | 0.88
168 h | 1.08
180 h | 1.17

CCC1(c2ccccc2)C(=O)NCNC1=O [Primidone]
Conditions | concentration in plasma [ng/mL]
Rat [18] | 47900
Rat [19] | 1400
Rat [20] | 55800
Rat [21] | 52500

O=S(=O)([O-])C(F)(F)C(F)(F)C(F)(F)C(F)(F)C(F)(F)C(F)(F)F.[K+] [Perfluorohexane-1-sulphonic acid – potassium salt]
Conditions | concentration in brain [ng/g] | concentration in kidney [ng/g] | concentration in liver [ng/g] | concentration in plasma [ng/mL]
Rat [22] | – | – | 57400 | –
Rat [23] | 1600 | – | – | –
Rat [25] | – | – | 29700 | –
Rat [26] | – | – | – | 55600
Rat [27] | – | 28100 | – | –

concentration in liver [ng/g], Rat [24]
Conditions | 3 h | 6 h | 12 h | 24 h | 48 h | 96 h | 192 h | 528 h | 1200 h
Female, F344 | 67800 | 62400 | 68600 | 58000 | – | – | 47000 | 27600 | –
Female, Harlan Sprague Dawley | 49500 | 49000 | 33300 | 26100 | 14000 | 6030 | 1460 | – | –
Male, Harlan Sprague Dawley | – | – | – | – | – | – | – | – | 14800
